ChEMBL document CHEMBL4184341, “Structure-Based Design of Inhibitors with Improved Selectivity for Steroidogenic Cytochrome P450 17A1 over Cytochrome P450 21A2” (J Med Chem, 2018)

Assays:
[1] = molecular target: T1, Steroid 17-alpha-hydroxylase/17,20 lyase (Homo sapiens, UniProt P05093); assay: Inhibition of C-terminal His-tagged recombinant human CYP17A1delta19H mutant expressed in Escherichia coli DH5alpha assessed as decrease in progesterone hydroxylation preincubated for 3 mins followed by NADPH addition measured after 10 mins in presence of cytochrome p450 reductase by LC-MS/MS method
Summary of the method: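 Purified human CYP17A1 (20 pmol) was preincubated with full-length human CPR (80 pmol) for 20 min at rt. […] After 3 min at 37 °C, 1 mM NADPH was added and the reaction ran 10 min before a TCA stop. The 17α-hydroxy product was read by LC-MS/MS.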

Steroid 21-hydroxylase = Steroid 21-hydroxylase (Homo sapiens, UniProt P08686); assay: Inhibition of C-terminal His-tagged recombinant human CYP21A2deltaH mutant expressed in Escherichia coli DH5alpha assessed as decrease in progesterone hydroxylation preincubated for 3 mins followed by NADPH addition measured after 8 mins in presence of cytochrome p450 reductase by LC-MS/MS method
Homo sapiens = species: Homo sapiens; assay: Selectivity ratio of IC50 for C-terminal His-tagged recombinant human CYP21A2deltaH mutant to IC50 for C-terminal His-tagged recombinant human CYP17A1delta19H mutant
[2] = molecular target: T1, Steroid 17-alpha-hydroxylase/17,20 lyase; assay: Inhibition of C-terminal His-tagged recombinant human CYP17A1delta19H mutant expressed in Escherichia coli JM109 cells assessed as decrease in progesterone hydroxylation in presence of cytochrome P450 reductase […]

Steroid 21-hydroxylase, sequence (P08686 whole entry, looked up, stated change not applied): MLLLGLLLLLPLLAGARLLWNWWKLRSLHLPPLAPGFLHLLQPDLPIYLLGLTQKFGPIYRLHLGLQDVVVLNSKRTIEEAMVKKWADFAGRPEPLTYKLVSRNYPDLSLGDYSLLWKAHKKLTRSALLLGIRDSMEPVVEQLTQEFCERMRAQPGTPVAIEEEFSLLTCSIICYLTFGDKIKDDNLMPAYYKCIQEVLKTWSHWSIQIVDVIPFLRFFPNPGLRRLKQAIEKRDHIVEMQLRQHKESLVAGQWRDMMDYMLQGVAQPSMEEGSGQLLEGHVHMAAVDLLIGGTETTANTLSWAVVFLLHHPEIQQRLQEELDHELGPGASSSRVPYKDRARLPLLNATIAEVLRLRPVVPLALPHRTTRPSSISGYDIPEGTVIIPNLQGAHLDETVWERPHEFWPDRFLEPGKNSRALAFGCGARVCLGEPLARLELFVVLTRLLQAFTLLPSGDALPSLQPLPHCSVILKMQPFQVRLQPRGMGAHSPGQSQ
T1 sequence (P05093 whole entry, looked up): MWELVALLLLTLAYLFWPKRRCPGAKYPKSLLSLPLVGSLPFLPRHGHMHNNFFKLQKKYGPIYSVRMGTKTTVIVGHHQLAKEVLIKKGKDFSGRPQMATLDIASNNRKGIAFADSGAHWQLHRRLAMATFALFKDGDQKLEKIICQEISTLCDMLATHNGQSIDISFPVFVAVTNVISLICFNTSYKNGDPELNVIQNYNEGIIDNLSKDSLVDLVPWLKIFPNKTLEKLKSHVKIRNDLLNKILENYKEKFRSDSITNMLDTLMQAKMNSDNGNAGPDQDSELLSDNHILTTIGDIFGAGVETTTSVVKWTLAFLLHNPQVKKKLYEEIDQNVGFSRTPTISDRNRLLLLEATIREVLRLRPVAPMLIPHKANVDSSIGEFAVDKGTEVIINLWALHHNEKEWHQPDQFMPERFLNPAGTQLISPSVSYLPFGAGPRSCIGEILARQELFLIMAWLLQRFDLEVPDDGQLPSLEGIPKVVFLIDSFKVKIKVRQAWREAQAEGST

Row | SMILES | IC50 [1] [nM] | IC50 (Steroid 21-hydroxylase) [nM] | Ratio IC50 (Homo sapiens) | IC50 [2] [nM]
1 | C[C@]12CC[C@H](O)C[C@@H]1NC(=O)C[C@@H]1[C@@H]2CC[C@]2(C)C(c3cccnc3)=CC[C@@H]12 | 230 | 3600 | 16 | 
2 | C[C@]12CC[C@H](O)CC1=CC[C@@H]1[C@@H]2CC[C@]2(C)C(c3ccccc3)=CC[C@@H]12 | > 20000 | ≥ 700 |  | 
3 | C[C@]12CC[C@H](O)CC1=C(C(N)=O)C[C@@H]1[C@@H]2CC[C@]2(C)C(c3cccnc3)=CC[C@@H]12 | 22.8 | 673 | 29 | 
4 | C[C@]12CC[C@H](O)CC1=C(C#N)C[C@@H]1[C@@H]2CC[C@]2(C)C(c3cccnc3)=CC[C@@H]12 | 15.5 |  |  | 
5 | C[C@]12CCC(=O)C=C1CC[C@@H]1[C@@H]2CC[C@]2(C)C(c3cccnc3)=CC[C@@H]12 | 6.13 | 0.7 |  | 
6 | C[C@]12CC[C@H](O)CC1=CC[C@@H]1[C@@H]2CC[C@]2(C)C(n3cnc4ccccc43)=CC[C@@H]12 [GALETERONE] | 28.1 |  |  | 
7 | C[C@]12CC[C@H](O)C[C@@H]1[C@@H](O)C[C@@H]1[C@@H]2CC[C@]2(C)C(c3cccnc3)=CC[C@@H]12 | 7.2 | 234 | 33 | 
8 | C[C@]12CC[C@H](O)C[C@@H]1C(=O)C[C@@H]1[C@@H]2CC[C@]2(C)C(c3cccnc3)=CC[C@@H]12 | 12.4 | 440 | 35 | 
9 | C[C@]12CC[C@H](O)CC1=CC[C@@H]1[C@@H]2CC[C@]2(C)C(c3cccnc3)=CC[C@@H]12 [ABIRATERONE] | 4.94 |  |  | 9.4 to 92
